From PubChem BioAssay
Records with an inconclusive call do not appear.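 The calls were made as follows, unless noted: active = RAM network inhibition above 8.4% in each of two replicates, 3 SD over the compound average; inconclusive = above 8.4% inhibition in only one replicate; inactive = 8.4% inhibition or less in each replicate.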

How the values were obtained:
[1] = OD615 S. cerevisiae growth inhibition, permissive medium, pilot counter-assay, permissive growth control for S. cerevisiae lifespan shortening project (AID 705;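 active = growth inhibition above 25% in both replicates, a cutoff set 3 SD above the mean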); conditions: OD615, 24 h, at 10 µM, hits give high values
Method in brief: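 System: engineered DeaD yeast; Medium: permissive raffinose/galactose medium; Compound dosing: 10 µM single dose, 0.25% DMSO; Incubation: 4 h cell pre-growth, 24 h exposure at 30 °C; Technique: OD at 615 nm; Evaluation: growth inhibition from lowered OD615 after 24 h.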

[2] = Restrictive medium S. cerevisiae growth inhibition, OD615, pilot screen of yeast lifespan reduction project, restrictive growth control (AID 706;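 active = growth inhibition above a set limit, 3 SD over mean compound inhibition, in both replicates, cut at about 43% in these data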;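 also: modified DeaD lifespan yeast strain shifted to restrictive glucose medium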); conditions: OD615, 48 h, at 10 µM, hits give high values
Method in brief: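 Material: modified S. cerevisiae; buffer or medium: CSMM-D glucose medium; doses: one concentration, 10 µM final, 0.25% DMSO; incubation: 48 h compound exposure at 30 °C; detection: optical density at 615 nm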

[3] = viability gain of MRP-1-high H69AR cells under doxorubicin, pilot screen, MRP-1 activator project, CellTiter-Glo, duplicate (AID 807;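 active = viability increase at or above a cutoff of the median across tested compounds plus 3 SD, cut at about 8.5% in these data, passing the limit was not always enough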;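 also: compound pretreatment 18-22 h then 72 h combined with doxorubicin; 0% = doxorubicin alone and 100% = vehicle without doxorubicin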); conditions: H69AR viability with doxorubicin, CellTiter-Glo luminescence; at 10 µM; hits give high values
[4] = growth suppression of beta-catenin knockout HCT116, pilot screen, human colon tumor cells (AID 823;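 active = cell viability at or below a set limit in both duplicate runs, the limit being the all-compound median minus 4 SD, cut at about 23% in these data, passing the limit was not always enough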;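 also: 0% = wells killed by 20 µM Hyamine and 100% = untreated DMSO cell wells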); conditions: CellTiter-Glo, 60 h, at 10 µM, hits give low values
[5] = growth suppression of PTEN-deleted HCT116, pilot screen, cell-based, HCT116 clonal line, CellTiter-Glo (AID 824;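 active = viability at or below 27.92% in each of two runs, the all-compound median minus 4 SD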;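 also: 0% = 20 µM Hyamine control and 100% = vehicle cell control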); conditions: 60 h, at 10 µM, hits give low values
[6] = inhibitors of the yeast RAM network, pilot screen, dse1pr::URA3 reporter, 5-FOA selection (AID 869;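 active = inhibition over a set limit, the all-compound mean plus 3 SD, in both replicate runs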;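 also: 0% = DMSO wells with no growth and 100% = 10 µM 1-NA-PP1 with full growth; RAM network block rescues cells from 5-FOA so hits raise OD615 growth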); conditions: S. cerevisiae dse1pr::URA3 5-FOA growth, OD615, 2 d; at 10 µM; hits give high values; strain carries analog-sensitive mutant Cbk1 kinase
[7] = RAM signaling pathway blockade in yeast – S. cerevisiae, Pdr1DBD-CYC8 efflux-inhibited sensitized strain, primary screen (AID 1298);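 also: 0% = DMSO untreated cells without growth and 100% = 10 µM 1-NA-PP1 full growth; higher means more yeast growth rescued from 5-FOA killing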; conditions: S. cerevisiae cbk1-as DSE1-URA3 strain, 5-FOA growth OD615, 2 d; at 50 µM; hits give high values

COc1ccc(C2CC(c3ccc(Cl)c(Cl)c3)Nc3nc(N)nn32)cc1 (stereo not drawn)
inactive: growth inhibition [1] -6.79% | growth inhibition [2] 12.7% | viability increase [3] -2.3% | viability [4] 75.4% | viability [5] 76.4% | inhibition [6] 2.52% | RAM network inhibition [7] 5.52%

COCCN1C(=O)c2ccccc2C(C(=O)N2CCN(c3ccccn3)CC2)C1c1ccc(F)cc1 (stereo not drawn)
inactive: growth inhibition [1] 1.72% | growth inhibition [2] -22.7% | viability increase [3] -4.12% | viability [4] 92.2% | viability [5] 90.4% | inhibition [6] 0.335% | RAM network inhibition [7] 8.63%

O=C(Nc1ccc(Br)cc1F)C1CCN(c2nnc(-n3cccc3)s2)CC1
inactive: growth inhibition [1] 2.32% | growth inhibition [2] -4.69% | viability increase [3] 0.53% | viability [4] 97.8% | viability [5] 99.8% | inhibition [6] 3.21% | RAM network inhibition [7] 0.36%

CCCSc1nnc2nc(C)cc(C)n12
inactive: growth inhibition [1] -2.7% | growth inhibition [2] 1.39% | viability increase [3] -0.95% | viability [4] 103% | viability [5] 101% | inhibition [6] 2% | RAM network inhibition [7] -0.46%

CCOC(=O)N1CCN(C(=O)CSc2nc3c(cnn3-c3ccc(C)cc3)c(=O)[nH]2)CC1
inactive: growth inhibition [1] -0.175% | growth inhibition [2] 4.84% | viability increase [3] -4.44% | viability [4] 95.7% | viability [5] 94.1% | inhibition [6] -0.44% | RAM network inhibition [7] 3.12%

CCOC(=O)CSc1nc2sc(C(=O)O)c(C)c2c(=O)[nH]1
inactive: growth inhibition [1] 0.2% | growth inhibition [2] -4.45% | viability increase [3] -1.82% | viability [4] 102% | viability [5] 103% | inhibition [6] 1.92% | RAM network inhibition [7] 3.85%

Cn1c(C(=O)NCc2ccccn2)cc2c(=O)n(C)c3ccccc3c21
inactive: growth inhibition [1] -1.81% | growth inhibition [2] 0.035% | viability increase [3] -4.13% | viability [4] 103% | viability [5] 89.5% | inhibition [6] 0.965% | RAM network inhibition [7] -0.15%

CCOC(=O)N1CCC(NC(=O)CN2C(=O)CSc3nc(C)cc(C)c32)CC1
inactive: growth inhibition [1] -8.91% | growth inhibition [2] 6.29% | viability increase [3] -0.46% | viability [4] 109% | viability [5] 97.7% | inhibition [6] -0.65% | RAM network inhibition [7] 0.43%

COc1ccc(S(=O)(=O)N2CCN(C)CC2)cc1Br
inactive: growth inhibition [1] -1.05% | growth inhibition [2] 9.22% | viability increase [3] -2.75% | viability [4] 95% | viability [5] 92% | inhibition [6] 1.01% | RAM network inhibition [7] -0.01%

Cc1ccc(-n2ncc3c(NCCCn4ccnc4)ncnc32)c(C)c1
inactive: growth inhibition [1] -3.41% | growth inhibition [2] -7.83% | viability increase [3] -0.58% | viability [4] 88.8% | viability [5] 90.6% | inhibition [6] 1.5% | RAM network inhibition [7] 2.5%

CCN(CC)S(=O)(=O)c1ccc(S(=O)(=O)N2CCN(CCC#N)CC2)cc1
inactive: growth inhibition [1] -8.46% | growth inhibition [2] -3.54% | viability increase [3] -1.58% | viability [4] 99.6% | viability [5] 94.7% | inhibition [6] 1.38% | RAM network inhibition [7] -1.32%

COc1ccccc1-c1nnc(SCC(=O)Nc2ccc(Cl)cc2Cl)o1
inactive: growth inhibition [1] -2.08% | growth inhibition [2] 9.34% | viability increase [3] 2.61% | viability [4] 97.4% | viability [5] 91.1% | inhibition [6] 1.71% | RAM network inhibition [7] 8.66%

O=C(CCn1c(=O)oc2ccccc21)NCc1ccc2c(c1)OCO2
inactive: growth inhibition [1] -11.4% | growth inhibition [2] -19.9% | viability increase [3] -2.85% | viability [4] 100% | viability [5] 91.3% | inhibition [6] 2.35% | RAM network inhibition [7] 6.04%

Cc1cc2oc3c(c(=O)c2cc1C)C(c1ccc(F)cc1)N(CCCN1CCOCC1)C3=O (stereo not drawn)
inactive: growth inhibition [1] 4.43% | growth inhibition [2] -11.3% | viability increase [3] -2.77% | viability [4] 98.5% | viability [5] 96% | inhibition [6] 1.74% | RAM network inhibition [7] 1.83%

CCN1CCN(CC(=O)NC2CCCCC2)C(=O)C1=O
inactive: growth inhibition [1] -14.6% | growth inhibition [2] -12.4% | viability increase [3] -0.83% | viability [4] 96.1% | viability [5] 96.3% | inhibition [6] 0.89% | RAM network inhibition [7] 2.42%

Cc1cc(C)c(S(=O)(=O)Nc2nnc(C)s2)c(C)c1
inactive: growth inhibition [1] -20.6% | growth inhibition [2] -11.7% | viability increase [3] 3.99% | viability [4] 102% | viability [5] 99.3% | inhibition [6] 0.87% | RAM network inhibition [7] 8.49%

CC12CN3CC(C)(CN(C1)C3c1ccc3ccccc3c1O)C2=O (stereo not drawn)
inactive: growth inhibition [1] -10.8% | growth inhibition [2] -19.3% | viability increase [3] -0.54% | viability [4] 101% | viability [5] 100% | inhibition [6] -0.515% | RAM network inhibition [7] -0.68%

CC1(C)CC(=O)c2sc(NC(=O)CN3C(=O)CCC3=O)nc2C1
inactive: growth inhibition [1] -6.85% | growth inhibition [2] 0.48% | viability increase [3] -1.54% | viability [4] 103% | viability [5] 103% | inhibition [6] 0.685% | RAM network inhibition [7] 2.38%

CCCc1ccc2c(N)c(C#N)sc2n1
inactive: growth inhibition [1] -9.88% | growth inhibition [2] 2.12% | viability increase [3] 0.61% | viability [4] 111% | viability [5] 104% | inhibition [6] 0.235% | RAM network inhibition [7] -0.37%

CCN(CC)S(=O)(=O)c1ccc(C(=O)Nc2nnc(C(C)C)s2)cc1
inactive: growth inhibition [1] -12.7% | growth inhibition [2] -1.79% | viability increase [3] 0.3% | viability [4] 104% | viability [5] 95% | inhibition [6] 1.25% | RAM network inhibition [7] 4.27%

O=C(O)c1ccccc1C(=O)NCC(O)COCC1CC=CCC1 (stereo not drawn)
inactive: growth inhibition [1] -14.5% | growth inhibition [2] -16.2% | viability increase [3] -1.89% | viability [4] 101% | viability [5] 100% | inhibition [6] 1.33% | RAM network inhibition [7] 3.55%

CC1CN(Cc2nc3c(c(=O)n(C)c(=O)n3C)n2Cc2ccc(Cl)cc2)CC(C)O1 (stereo not drawn)
inactive: growth inhibition [1] -3.79% | growth inhibition [2] 0.39% | viability increase [3] -0.99% | viability [4] 91.6% | viability [5] 91.9% | inhibition [6] 2.13% | RAM network inhibition [7] 4.34%

CC(C)N(Cc1nc(-c2ccccc2)no1)C(=O)Cc1ccccc1
inactive: growth inhibition [1] -14.4% | growth inhibition [2] -16.3% | viability increase [3] -2.2% | viability [4] 87.1% | viability [5] 79.3% | inhibition [6] -0.4% | RAM network inhibition [7] 2.86%

Cc1ccc(C(c2sc3ncnn3c2O)N2CCCCC2)cc1 (stereo not drawn)
inactive: growth inhibition [1] -12.7% | growth inhibition [2] -15.6% | viability increase [3] 1.87% | viability [4] 92.9% | viability [5] 101% | inhibition [6] 0.04% | RAM network inhibition [7] -0.37%
